Measurements: the RNAGym collection of RNA variant scans (doi:10.1126/science.aae0568)
This sample holds only a part of the variants without activity.

B1: tRNA (parent)
chain: GUUCCGUUGGCGUAAUGGUAACGCGUCUCCCUCCUAAGGAGAAGACUGCGGGUUCGAGUCCCGUACGGAACG

Variants of: B1
Assay: yeast fitness relative to wild type (ratio to wild type); higher = fitter; tRNA-Arg(CCU), competitive growth, 37 C, YPD
Summary of the method: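 Start and end populations of a pooled competition were compared by 100-nucleotide paired-end sequencing of gene amplicons. The Saccharomyces cerevisiae strains carried tRNA-Arg(CCU) gene variants at the native genomic locus, synthesised with a 3% per-site mutation rate at 69 sites, and competed in YPD at 37°C for 24 hours in six parallel replicates. Darwinian fitness relative to wild type was based on the change in genotype frequencies. Genotypes required ≥ 100 starting reads, and estimates < 0.5 were set to 0.5.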

For C4U U35C A36G G44C, which yeast fitness is on record?
Its yeast fitness is 0.708.

Which yeast fitness does the source give for C5A C11G A21U G44C A57U here?
Its yeast fitness is ≤ 0.5.

With C4U U47C G52C C61A as the variant, how does the yeast fitness read?
Its yeast fitness is ≤ 0.5.

For C5A C11G G38C G58C, which yeast fitness is on record?
Its yeast fitness is ≤ 0.5.

For C4U U28A, which yeast fitness is on record?
Its yeast fitness is 0.749.

Which yeast fitness does the source give for C5A C11U C46U G50C here?
Its yeast fitness is 0.709.

Which yeast fitness does the source give for C4U U16A G23A A36G C49G C61A here?
Its yeast fitness is ≤ 0.5.

Which yeast fitness does the source give for C5A A14C A15G G58C C60U C66G here?
Its yeast fitness is ≤ 0.5.

For C5A A40G, which yeast fitness is on record?
The yeast fitness was 0.713.

With C5A A20G U35G G41A G56A A70C as the variant, how does the yeast fitness read?
Its yeast fitness is ≤ 0.5.

With C5A C22G C29A A43U as the variant, how does the yeast fitness read?
The yeast fitness was 0.574.

For C5A A42G C49G U54C G63C A70U, which yeast fitness is on record?
The yeast fitness was ≤ 0.5.

With C5A A15C C30A A42U C55U C66A as the variant, how does the yeast fitness read?
The yeast fitness was ≤ 0.5.

For C5A A40U G41C, which yeast fitness is on record?
The yeast fitness was 0.614.

For C5A A37C C49A, which yeast fitness is on record?
The yeast fitness was ≤ 0.5.

Which yeast fitness does the source give for C4U U26A A37G C66G here?
Its yeast fitness is ≤ 0.5.

Which yeast fitness does the source give for C5A A15G C34U A40C G56A G63A here?
The yeast fitness was ≤ 0.5.

With C5A C11G C29U A36U G50C U54G as the variant, how does the yeast fitness read?
Its yeast fitness is ≤ 0.5.

Which yeast fitness does the source give for C5A A15U A21U C61U A69C here?
The yeast fitness was ≤ 0.5.

With C5A A40G A65G as the variant, how does the yeast fitness read?
Its yeast fitness is 0.605.

With C4U U28G C60A as the variant, how does the yeast fitness read?
Its yeast fitness is 0.503.

Which yeast fitness does the source give for C5A C22A G50C A69C here?
Its yeast fitness is 0.845.

For C4U U26C, which yeast fitness is on record?
The yeast fitness was 1.04.

For C4U U26G U59C C62A, which yeast fitness is on record?
The yeast fitness was 0.679.

With C4U U19A G50A G68U as the variant, how does the yeast fitness read?
Its yeast fitness is ≤ 0.5.

For C5A C24A U26G A43C A69U, which yeast fitness is on record?
Its yeast fitness is ≤ 0.5.

For C4U U16C A69C, which yeast fitness is on record?
The yeast fitness was 0.774.

For C5A A15G C33U G44C, which yeast fitness is on record?
The yeast fitness was ≤ 0.5.

For C5A A14U A21C A43C, which yeast fitness is on record?
Its yeast fitness is 0.595.

With C5A A20U C29A G68A as the variant, how does the yeast fitness read?
The yeast fitness was ≤ 0.5.

Which yeast fitness does the source give for C4U U19C C31A G41C here?
Its yeast fitness is 0.53.

For C5A C24U G25C C30G G50C G56A A65U, which yeast fitness is on record?
Its yeast fitness is ≤ 0.5.

For C5A C24U G67U A69C, which yeast fitness is on record?
The yeast fitness was 0.517.

Which yeast fitness does the source give for C5A C30U U54A here?
Its yeast fitness is 0.537.

With C5A A14G C60G as the variant, how does the yeast fitness read?
Its yeast fitness is ≤ 0.5.

For C5A A21U C24U C27G, which yeast fitness is on record?
Its yeast fitness is ≤ 0.5.

With C5A A45U A69U as the variant, how does the yeast fitness read?
The yeast fitness was 0.801.

Which yeast fitness does the source give for C4U U26A C31G here?
The yeast fitness was 0.603.

With C5A A21G C31G G56C U59A C60G C62G A70C as the variant, how does the yeast fitness read?
Its yeast fitness is ≤ 0.5.

For C5A C24U A43C G58A, which yeast fitness is on record?
Its yeast fitness is ≤ 0.5.

For C5A A40G C49U, which yeast fitness is on record?
The yeast fitness was 0.548.

For C5A C24U G25C C30G, which yeast fitness is on record?
Its yeast fitness is ≤ 0.5.

With C5A C29A as the variant, how does the yeast fitness read?
The yeast fitness was 0.612.

Which yeast fitness does the source give for C5A A20U A21U C34G A65G G67A here?
The yeast fitness was ≤ 0.5.

With C4U U32A A57C as the variant, how does the yeast fitness read?
Its yeast fitness is ≤ 0.5.

With C5A C27U as the variant, how does the yeast fitness read?
Its yeast fitness is 0.815.

Which yeast fitness does the source give for C4U U16C G48C here?
The yeast fitness was 0.702.

For C5A A20C A36C A45C, which yeast fitness is on record?
Its yeast fitness is ≤ 0.5.

Which yeast fitness does the source give for C4U U26G G44A here?
The yeast fitness was 0.591.

Which yeast fitness does the source give for C5A C27U G39C C49U C55U here?
The yeast fitness was ≤ 0.5.

With C5A A21G C31A as the variant, how does the yeast fitness read?
The yeast fitness was 0.642.

For C4U U35C A42G, which yeast fitness is on record?
Its yeast fitness is 0.581.

With C5A C27A U28G as the variant, how does the yeast fitness read?
Its yeast fitness is 0.617.

For C5A A21C C30G C34U G38C C49U A70C, which yeast fitness is on record?
Its yeast fitness is 0.551.

Which yeast fitness does the source give for C4U U26G C62G A70U here?
Its yeast fitness is ≤ 0.5.

Which yeast fitness does the source give for C5A C22U G51C here?
The yeast fitness was ≤ 0.5.

For C5A A42C G63C, which yeast fitness is on record?
The yeast fitness was ≤ 0.5.

For C5A A42C G63A, which yeast fitness is on record?
Its yeast fitness is ≤ 0.5.

Which yeast fitness does the source give for C4U U26A G56A here?
The yeast fitness was 0.632.

For C5A C31A C46A G50C, which yeast fitness is on record?
Its yeast fitness is ≤ 0.5.

With C4U U32A U64G as the variant, how does the yeast fitness read?
The yeast fitness was ≤ 0.5.

For C4U U28G C49A C62G, which yeast fitness is on record?
The yeast fitness was ≤ 0.5.

For C5A C29A A45U C62G C66G, which yeast fitness is on record?
The yeast fitness was ≤ 0.5.

For C5A A20U A65G, which yeast fitness is on record?
Its yeast fitness is 0.591.

For C5A A20U C27G G41A A57U U64A, which yeast fitness is on record?
The yeast fitness was 0.642.

For C5A A21U U32A G50A C60G, which yeast fitness is on record?
The yeast fitness was ≤ 0.5.

With C4U U32C C34U G38A as the variant, how does the yeast fitness read?
The yeast fitness was ≤ 0.5.

With C5A C22G U26A A57C G67A A69U as the variant, how does the yeast fitness read?
Its yeast fitness is ≤ 0.5.

Which yeast fitness does the source give for C5A C24U here?
The yeast fitness was 0.71.

Which yeast fitness does the source give for C5A C24G here?
Its yeast fitness is 0.621.

Which yeast fitness does the source give for C5A C31G A37G here?
The yeast fitness was 0.538.

For C5A A14G G17C C29A C33G C34U A36U, which yeast fitness is on record?
The yeast fitness was 0.648.

With C5A A20G C24U G38C G56C as the variant, how does the yeast fitness read?
The yeast fitness was ≤ 0.5.

With C5A A21C A43U C46G as the variant, how does the yeast fitness read?
Its yeast fitness is 0.541.

For C5A C11U C31G, which yeast fitness is on record?
The yeast fitness was 0.558.

For C5A C22A C33U A36C, which yeast fitness is on record?
Its yeast fitness is 0.502.

With C5A A20G U26C A40C as the variant, how does the yeast fitness read?
Its yeast fitness is ≤ 0.5.

Which yeast fitness does the source give for C5A A20G U26A A40G G58C G67U here?
The yeast fitness was ≤ 0.5.

For C5A A14C G23A C24G A36U G63A G68A, which yeast fitness is on record?
The yeast fitness was 0.579.

With C5A A14C A36G G39C C46A A65C as the variant, how does the yeast fitness read?
The yeast fitness was ≤ 0.5.

With C5A A21C A43U C46G C61G as the variant, how does the yeast fitness read?
The yeast fitness was ≤ 0.5.

Which yeast fitness does the source give for C4U U26C A36C here?
Its yeast fitness is ≤ 0.5.

For C5A C22U C27G C30G A57U, which yeast fitness is on record?
Its yeast fitness is ≤ 0.5.
